Results reported in article PMC5563391 (Investigational new drugs, 2015).

Assay: Phase 1 pharmacokinetics of ilorasertib in plasma
Format: in vivo, human
Details: for AUC(0-t) / Cmax / Tmax / half-life / AUC(0-inf): human, plasma; for half-life: t1/2, arm D
How it was run: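 Arm A patients took oral test compound once weekly, in the morning, on days 1, 8 and 15 of 28-day cycles, at 10–690 mg. Plasma was sampled intensively up to 72 h after dosing on days 1 and 15. Noncompartmental analysis gave Cmax, Tmax, t½, AUCt and AUC∞, plus dose-normalized values. Results are summarized by dose level as mean ± SD, with individual values where N=1.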

[1] = arm A, oral once weekly, first dose, 10 mg, N=3, mean ± SD
[2] = arm A, oral once weekly, first dose, 20 mg, N=1
[3] = arm A, oral once weekly, first dose, 40 mg, N=1
[4] = arm A, oral once weekly, first dose, 80 mg, N=2, mean ± SD
[5] = arm A, oral once weekly, first dose, 160 mg, N=3, mean ± SD
[6] = arm A, oral once weekly, first dose, 240 mg, N=5, mean ± SD
[7] = arm A, oral once weekly, first dose, 340 mg, N=3, mean ± SD
[8] = arm A, oral once weekly, first dose, 440 mg, N=4, mean ± SD
[9] = arm A, oral once weekly, first dose, 540 mg, N=3, mean ± SD
[10] = arm A, oral once weekly, first dose, 640 mg, N=6, mean ± SD
[11] = arm A, oral once weekly, first dose, 690 mg, N=1
[12] = arm A, oral once weekly, first dose, all doses, N=32, mean ± SD
[13] = iv, 32 mg, arm D, IV infusion, 32 mg, day 1, N=4, mean ± SD
[14] = iv, 32 mg, arm D, IV infusion, 32 mg, day 15, N=3, mean ± SD
[15] = po, 40 mg, arm A, oral once weekly, first dose, N=1

Q: Which results are given for `Nc1ncc(-c2cnn(CCO)c2)c2scc(-c3ccc(NC(=O)Nc4cccc(F)c4)cc3)c12` [Ilorasertib]?
A: coefficient of variation for dose-normalized Cmax (arm A, oral): approximately 66%; AUC0–24/D (dose-normalized AUC0–24) [1]: 65.8 ± 35.0 ng·h/mL/mg; AUC∞/D (dose-normalized AUC∞) [1]: 70.9 ± 37.9 ng·h/mL/mg; Cmax/D (dose-normalized Cmax) [1]: 3.74 ± 1.56 ng/mL/mg; AUC0–24/D (dose-normalized AUC0–24) [2]: 27.2 ng·h/mL/mg; AUC∞/D (dose-normalized AUC∞) [2]: 28.5 ng·h/mL/mg; Cmax/D (dose-normalized Cmax) [2]: 2.98 ng/mL/mg; AUC0–24/D (dose-normalized AUC0–24) [3]: 43.9 ng·h/mL/mg; AUC∞/D (dose-normalized AUC∞) [3]: 45.8 ng·h/mL/mg; Cmax/D (dose-normalized Cmax) [3]: 4.95 ng/mL/mg; AUC0–24/D (dose-normalized AUC0–24) [4]: 15.2 ± 5.10 ng·h/mL/mg; AUC∞/D (dose-normalized AUC∞) [4]: 15.7 ± 5.18 ng·h/mL/mg; Cmax/D (dose-normalized Cmax) [4]: 1.44 ± 4.90 ng/mL/mg; AUC0–24/D (dose-normalized AUC0–24) [5]: 19.4 ± 8.86 ng·h/mL/mg; AUC∞/D (dose-normalized AUC∞) [5]: 20.2 ± 9.28 ng·h/mL/mg; Cmax/D (dose-normalized Cmax) [5]: 1.86 ± 0.98 ng/mL/mg; AUC0–24/D (dose-normalized AUC0–24) [6]: 16.6 ± 12.4 ng·h/mL/mg; AUC∞/D (dose-normalized AUC∞) [6]: 17.5 ± 13.5 ng·h/mL/mg; Cmax/D (dose-normalized Cmax) [6]: 1.22 ± 0.59 ng/mL/mg; AUC0–24/D (dose-normalized AUC0–24) [7]: 16.9 ± 2.56 ng·h/mL/mg; AUC∞/D (dose-normalized AUC∞) [7]: 17.7 ± 2.09 ng·h/mL/mg; Cmax/D (dose-normalized Cmax) [7]: 1.74 ± 1.0 ng/mL/mg; AUC0–24/D (dose-normalized AUC0–24) [8]: 30.7 ± 17.1 ng·h/mL/mg; AUC∞/D (dose-normalized AUC∞) [8]: 32.1 ± 18.0 ng·h/mL/mg; Cmax/D (dose-normalized Cmax) [8]: 2.88 ± 1.89 ng/mL/mg; AUC0–24/D (dose-normalized AUC0–24) [9]: 10.7 ± 2.0 ng·h/mL/mg; AUC∞/D (dose-normalized AUC∞) [9]: 11.1 ± 2.28 ng·h/mL/mg; Cmax/D (dose-normalized Cmax) [9]: 0.964 ± 0.183 ng/mL/mg; AUC0–24/D (dose-normalized AUC0–24) [10]: 30.7 ± 23.1 ng·h/mL/mg; AUC∞/D (dose-normalized AUC∞) [10]: 31.7 ± 23.4 ng·h/mL/mg; Cmax/D (dose-normalized Cmax) [10]: 2.42 ± 1.57 ng/mL/mg; AUC0–24/D (dose-normalized AUC0–24) [11]: 11.7 ng·h/mL/mg; AUC∞/D (dose-normalized AUC∞) [11]: 12.3 ng·h/mL/mg; Cmax/D (dose-normalized Cmax) [11]: 1.22 ng/mL/mg; AUC0–24/D (dose-normalized AUC0–24) [12]: 26.3 ± 21.3 ng·h/mL/mg; AUC∞/D (dose-normalized AUC∞) [12]: 27.6 ± 22.7 ng·h/mL/mg; Cmax/D (dose-normalized Cmax) [12]: 2.16 ± 1.43 ng/mL/mg; accumulation of study drug (arm B, between days 1 and 15, multiple doses): no apparent accumulation; pharmacokinetic interaction between ilorasertib and azacitidine (arm C, oral ilorasertib with azacitidine): no apparent pharmacokinetic drug-drug interaction; time of peak plasma concentrations (arm D, IV dosing): end of the 4-hour infusion; AUC(0-t) (iv, 32 mg, AUC0–24, arm D, IV infusion, 32 mg, day 1, N=4, mean ± SD): 4980 ± 3900 ng·h/mL; AUC(0-t) (iv, 32 mg, AUC0–24, arm D, IV infusion, 32 mg, day 15, N=3, mean ± SD): 8220 ± 9110 ng·h/mL; Cmax [13]: 587 ± 360 ng/mL; Cmax [14]: 414 ± 140 ng/mL; Tmax [13]: 4.1 ± 0.3 h; Tmax [14]: 3.9 h; half-life (iv, 32 mg, IV infusion, 32 mg, day 1, N=4): 372 ± 306 min; half-life (iv, 32 mg, IV infusion, 32 mg, day 15, N=3): 348 ± 1240 min; AUC(0-inf) (po, 10 mg): 710 ± 380 ng·h/mL; AUC(0-t) (po, 10 mg, AUC0–24, arm A, oral once weekly, first dose, N=3, mean ± SD): 660 ± 350 ng·h/mL; AUC(0-inf) (po, 20 mg): 570 ng·h/mL; Cmax (po, 20 mg, arm A, oral once weekly, first dose, N=1): 60 ng/mL; AUC(0-inf) (po, 40 mg): 1830 ng·h/mL; Cmax [15]: 198 ng/mL; Tmax [15]: 3 h; AUC(0-inf) (po, 80 mg): 1260 ± 410 ng·h/mL; AUC(0-t) (po, 80 mg): 1220 ± 410 ng·h/mL; AUC(0-inf) (po, 160 mg): 3240 ± 1490 ng·h/mL; AUC(0-inf) (po, 240 mg): 4190 ± 3230 ng·h/mL; AUC(0-t) (po, 320 mg, AUC0–24, arm B, oral twice weekly, 320 mg, day 1, N=6, mean ± SD): 29700 ± 19000 ng·h/mL; AUC(0-t) (po, 320 mg, AUC0–24, arm B, oral twice weekly, 320 mg, day 15, N=4, mean ± SD): 30700 ± 15000 ng·h/mL; AUC(0-inf) (po, 340 mg): 6010 ± 710 ng·h/mL; AUC(0-inf) (po, 440 mg): 14100 ± 7940 ng·h/mL
